PMC7498667 (Neoplasia (New York, N.Y.), 2020)

Tests used:
[1] = tested on: AR+/ER−/PR− breast cancer; settings: cited from earlier work
[2] = tested on: caspase-8, −9, −3, and −7 and PARP; assay: Cleavage of caspases and PARP, Western blot; type: cell-based, human; settings: 1 or 10 µM, MDA-MB-453 and HCC1428, 48 h
Outline: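 MDA-MB-453 and HCC1428 cells were exposed to a concentration range of test compound for 48 h. Cells were lysed in RIPA with protease and phosphatase inhibitors for 30 min on ice. Lysates were run on SDS-PAGE and transferred to PVDF. Membranes were blocked in 5% milk in TBST, probed with primary antibodies for cleaved caspases and PARP overnight at 4 °C and with HRP secondary, then developed by ECL.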

[3] = tested on: 5 AR+ breast cancer cell lines; assay: Cell growth inhibition, WST-8 assay, statements for the whole panel; type: cell-based, human; settings: concentrations up to 10 µM, 5 AR+ cell lines
[4] = Animal weight and signs of toxicity in efficacy experiment; type: in vivo; settings: entire efficacy experiment, MDA-MB-453 xenograft mice
Outline: (§1)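 Male CB.17 SCID mice were implanted s.c. with 5 × 10^6 MDA-MB-453 cells in 5 mg/ml Matrigel. At a mean tumour volume of 100 mm3, mice were randomised by tumour size. Test compound or vehicle (20% PEG400 + 6% Cremophor EL + 74% PBS) was given i.p. daily. Tumours and body weights were measured twice weekly, with volume = length × width²/2. Data are mean ± SEM, n=8.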

[5] = tested on: MDA-MB-453 xenograft tumor; assay: Antitumor efficacy in MDA-MB-453 xenograft tumor model; type: in vivo, mice; settings: enzalutamide 50 mg/kg IP dose
Outline: as §1

metastatic AR+, TNBCs = settings: phase 2, metastatic AR+ TNBC; cited from earlier work
[6] = tested on: MDA-MB-453, HCC1428 and MCF-7 cells; assay: Cell cycle analysis by flow cytometry; type: cell-based, human; settings: 10 µM, 72 h
Outline: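 MDA-MB-453, HCC1428 and MCF-7 cells were treated for 72 h with a concentration range of test compound (AR antagonist comparators at 10 µM), or with 1 µM over a time course. Cells were fixed in 70% ethanol overnight at 4 °C, stained with propidium iodide plus 0.2 mg/ml RNase A for 30 min at room temperature, and cell-cycle distribution was measured by flow cytometry. Data are mean ± SEM.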

[7] = tested on: MDA-MB-453, HCC1428 and MCF-7 cells; assay: Apoptosis analysis by flow cytometry; type: cell-based, human; settings: 10 µM, 3-day treatment
Outline: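 MDA-MB-453, HCC1428 and MCF-7 cells were treated for 72 h with a concentration range of test compound, with AR antagonist comparators at 10 µM. For the time course, MDA-MB-453 and HCC1428 cells received 1 µM. Cells were washed in cold PBS, stained with an apoptosis detection kit and analysed by flow cytometry for percent live and apoptotic cells. Data are mean ± SEM, n=3.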

AR protein = type: cell-based, human; settings: MDA-MB-453 cells, combination with ARD-61 for 24 h

CC(O)(CS(=O)(=O)c1ccc(F)cc1)C(=O)Nc1ccc(C#N)c(C(F)(F)F)c1 (stereo not shown) [Bicalutamide]
Clinical benefit ratio (CBR) [1]: 19% | Toxicity [1]: minimal toxicity

CNC(=O)c1ccc(N2C(=S)N(c3ccc(C#N)c(C(F)(F)F)c3)C(=O)C2(C)C)cc1F [Enzalutamide]
Effect on cleavage of caspase-8, −9, −3, −7 and PARP [2]: minimal effect | Inhibition of cell growth [3]: minimal activity | Animal weight loss or other signs of toxicity [4]: No animal weight loss or other signs of toxicity | Antitumor activity [5]: very similar with that of ARD-61 at 25 mg/kg | Progression-free survival (metastatic AR+, TNBCs): significant improvement | Effect on cell cycle (G2/M arrest) [6]: minimal effect | Apoptosis induction [7]: minimal apoptosis

C[C@]1(O)CC[C@H]2[C@@H]3CCC4=CC(=O)CCC4=C3C=C[C@@]21C [R1881, metribolone]
Effect on AR depletion induced by ARD-61 (AR protein): effectively block
